Converted amounts (≈) assume the structure as drawn.
How the values were obtained:
[1] = tested on: Mammalian orthoreovirus 1; test: Antiviral activity against Reovirus 1 infected in african green monkey Vero cells assessed as protection from virus-induced cytopathogenicity after 6 to 7 days by MTT assay; type: functional, organism-based; details: Mammalian orthoreovirus 1, Vero
Human alphaherpesvirus 1 [2] = test: Antiviral activity against acyclovir-sensitive Herpes simplex virus 1 KOS infected in HEL cells assessed as protection from virus-induced cytopathogenicity after 2 to 3 days by MTT assay; type: functional, organism-based; details: Human alphaherpesvirus 1, KOS
Feline coronavirus = test: Antiviral activity against Feline coronavirus infected in cat CRFK cells assessed as protection from virus-induced cytopathogenicity by MTT assay; type: functional, organism-based; details: Alphacoronavirus 1, CRFK
MDCK [3] = test: Cytotoxicity against Influenza B virus infected MDCK cells by trypan blue exclusion method; type: cell-based, Canis lupus familiaris; details: dog
in vitro = details: human, HeLa cells
MDCK [4] = test: Cytotoxicity against Influenza A virus subtype H3N2 infected MDCK cells by trypan blue exclusion method; type: cell-based, Canis lupus familiaris; details: dog
HeLa [5] = test: (§1) Cytotoxicity against VSV infected human HeLa cells by trypan blue exclusion method; type: cell-based; details: hela
How it was run: (§2)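 Uninfected confluent cultures were run in parallel with the infected cultures. Medium was replaced by 1 ml maintenance medium with serial compound concentrations; cell controls received no compound. Cultures were incubated at 37 °C. After 2 and 7 days, compound was withdrawn and viability was determined by trypan blue exclusion.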

Sindbis virus = test: Antiviral activity against Sindbis virus infected in african green monkey Vero cells assessed as protection from virus-induced cytopathogenicity after 2 to 3 days by MTT assay; type: functional, organism-based
Proteus mirabilis = test: Antibacterial activity against Proteus mirabilis after 24 hrs by broth microdilution method; type: functional
How it was run: (§3)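 Clinical isolates. Each dilution received 100 μl of 0.5 McFarland fresh culture. Solvent (DMSO), growth and standard controls were included. Tubes were incubated at 37 °C for 24 h. MIC is the highest dilution showing no turbidity. Tests were run in triplicate, with at least two repetitions.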

Escherichia coli = test: Antibacterial activity against Escherichia coli after 24 hrs by broth microdilution method; type: functional; how it was run: as §3
[6] = tested on: Respiratory syncytial virus; test: Antiviral activity against Respiratory syncytial virus infected in human HeLa cells assessed as protection from virus-induced cytopathogenicity after 4 days by MTT assay; type: functional, organism-based; details: 96 h
[7] = Cytotoxicity against HIV1 3B-infected human MT4 cells by MTT assay; type: cell-based; details: MT4 cells infected with HIV-1 3B
How it was run: (§4)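 MT-4 cells (3 × 10^4 per well) were cultured in microdilution trays with various concentrations of compound, then incubated 5 days at 37 °C, and viable cell number was read by MTT.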

Human alphaherpesvirus 1 [8] = test: Antiviral activity against Herpes simplex virus 1 KOS infected in HEL cells assessed as protection from virus-induced cytopathogenicity after 2 to 3 days by MTT assay; type: functional, organism-based; details: Human alphaherpesvirus 1, KOS
Vero [9] = test: (§5) Cytotoxicity against PIV 3 infected african green monkey Vero cells by trypan blue exclusion method; type: cell-based; details: chlorocebus sabaeus, vero; how it was run: as §2
Streptococcus viridans = test: Antibacterial activity against Streptococcus viridans after 24 hrs by broth microdilution method; type: functional; how it was run: as §3
Human respirovirus 3 = test: Antiviral activity against PIV 3 infected in african green monkey Vero cells assessed as protection from virus-induced cytopathogenicity after 6 to 7 days by MTT assay; type: functional, organism-based; details: Human respirovirus 3, Vero
[10] = Cytotoxicity against Feline coronavirus infected cat CRFK cells by trypan blue exclusion method; type: cell-based, Felis catus; details: crfk; how it was run: as §2
[11] = tested on: Vesicular stomatitis virus; test: Antiviral activity against VSV infected in human HeLa cells assessed as protection from virus-induced cytopathogenicity after 1 to 2 days by MTT assay; type: functional, organism-based
Influenza B virus = test: Antiviral activity against Influenza B virus infected in MDCK cells assessed as protection from virus-induced cytopathogenicity after 6 to 7 days by MTT assay; type: functional, organism-based
HEL [12] = test: (§6) Cytotoxicity against Vaccinia virus infected HEL cells by trypan blue exclusion method; type: cell-based; details: human, hel; how it was run: as §2
[13] = tested on: Human immunodeficiency virus 1; test: Antiviral activity against HIV1 3B-infected in human MT4 cells assessed as protection from virus-induced cytopathogenicity after 5 days by MTT assay; type: functional, organism-based; details: Human immunodeficiency virus 1, 3B, MT4, 120 h
How it was run: (§7)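 MT-4 cells at 3 × 10^4 per well were infected with HIV (IIIB or ROD) at 50% cell culture infective doses. Graded compound concentrations were added immediately after infection. Plates were incubated for 5 days at 37 °C and viable cells were counted by MTT.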

Coxsackievirus B4 [14] = test: Antiviral activity against Human coxsackievirus B4 infected in human HeLa cells assessed as protection from virus-induced cytopathogenicity after 2 days by MTT assay; type: functional, organism-based; details: Enterovirus B, 48 h
[15] = tested on: Human immunodeficiency virus 2; test: Antiviral activity against HIV2 ROD infected in human MT4 cells assessed as protection from virus-induced cytopathogenicity after 5 days by MTT assay; type: functional, organism-based; details: Human immunodeficiency virus 2, ISOLATE ROD, MT4, 120 h; how it was run: as §7
Vero [16] = test: (§8) Cytotoxicity against Human coxsackievirus B4 infected african green monkey Vero cells by trypan blue exclusion method; type: cell-based; details: chlorocebus sabaeus, vero; how it was run: as §2
HEL [17] = test: (§9) Cytotoxicity against Herpes simplex virus 2 G infected HEL cells by trypan blue exclusion method; type: cell-based; details: human, hel; how it was run: as §2
[18] = Cytotoxicity against Feline herpesvirus infected cat CRFK cells by trypan blue exclusion method; type: cell-based, Felis catus; details: crfk; how it was run: as §2
Vero [19] = test: (§10) Cytotoxicity against Reovirus 1 infected african green monkey Vero cells by trypan blue exclusion method; type: cell-based; details: chlorocebus sabaeus, vero; how it was run: as §2
[20] = Cytotoxicity against HIV2 ROD infected human MT4 cells by MTT assay; type: cell-based; details: MT4 cells infected with HIV-2 ROD; how it was run: as §4
Influenza A virus [21] = test: Antiviral activity against Influenza A virus H3N2 infected in MDCK cells assessed as protection from virus-induced cytopathogenicity after 6 to 7 days by MTT assay; type: functional, organism-based
HeLa [22] = test: (§11) Cytotoxicity against Respiratory syncytial virus infected human HeLa cells by trypan blue exclusion method; type: cell-based; details: hela; how it was run: as §2
Influenza A virus [23] = test: Antiviral activity against Influenza A virus H1N1 infected in MDCK cells assessed as protection from virus-induced cytopathogenicity after 6 to 7 days by MTT assay; type: functional, organism-based
HeLa [24] = test: (§12) Cytotoxicity against Human coxsackievirus B4 infected human HeLa cells by trypan blue exclusion method; type: cell-based; details: hela; how it was run: as §2
HEL [25] = test: (§13) Cytotoxicity against VSV infected HEL cells by trypan blue exclusion method; type: cell-based; details: human, hel; how it was run: as §2
HEL [26] = test: (§14) Cytotoxicity against Herpes simplex virus 1 KOS infected HEL cells by trypan blue exclusion method; type: cell-based; details: human, hel; how it was run: as §2
Punta Toro virus = test: Antiviral activity against Punta Toro virus infected in african green monkey Vero cells assessed as protection from virus-induced cytopathogenicity by MTT assay; type: functional, organism-based
Coxsackievirus B4 [27] = test: Antiviral activity against Human coxsackievirus B4 infected in african green monkey Vero cells assessed as protection from virus-induced cytopathogenicity after 2 days by MTT assay; type: functional, organism-based; details: Enterovirus B, 48 h
HEL [28] = test: Cytotoxicity against acyclovir-sensitive Herpes simplex virus 1 KOS infected HEL cells by trypan blue exclusion method; type: cell-based; details: human; how it was run: as §2
[29] = tested on: Vesicular stomatitis virus; test: Antiviral activity against VSV infected in HEL cells assessed as protection from virus-induced cytopathogenicity after 1 to 2 days by MTT assay; type: functional, organism-based
Human alphaherpesvirus 2 = test: Antiviral activity against Herpes simplex virus 2 G infected in HEL cells assessed as protection from virus-induced cytopathogenicity after 2 to 3 days by MTT assay; type: functional, organism-based; details: Human alphaherpesvirus 2, strain G
Klebsiella pneumoniae = test: Antibacterial activity against Klebsiella pneumoniae after 24 hrs by broth microdilution method; type: functional; how it was run: as §3
Vero [30] = test: (§15) Cytotoxicity against Sindbis virus infected african green monkey Vero cells by trypan blue exclusion method; type: cell-based; details: chlorocebus sabaeus, vero; how it was run: as §2
Vero [31] = test: (§16) Cytotoxicity against Punta Toro virus infected african green monkey Vero cells by trypan blue exclusion method; type: cell-based; details: chlorocebus sabaeus, vero; how it was run: as §2
[32] = Selectivity index, ratio of CC50 for HIV2 ROD infected human MT4 cells to IC50 for […] ROD; type: functional
Felid alphaherpesvirus 1 = test: Antiviral activity against Feline herpesvirus infected in cat CRFK cells assessed as protection from virus-induced cytopathogenicity by MTT assay; type: functional, organism-based; details: Felid alphaherpesvirus 1, CRFK
[33] = as §1; type: cell-based; details: HeLa cells infected with VSV; how it was run: as §2
[34] = as §5; type: cell-based; details: chlorocebus sabaeus, Vero cells infected with PIV 3; how it was run: as §2
[35] = as §6; type: cell-based; details: human, HEL cells infected with vaccinia virus; how it was run: as §2
[36] = as §8; type: cell-based; details: chlorocebus sabaeus, Vero cells infected with human coxsackievirus B4; how it was run: as §2
[37] = as §9; type: cell-based; details: human, HEL cells infected with herpes simplex virus 2 G; how it was run: as §2
[38] = as §10; type: cell-based; details: chlorocebus sabaeus, Vero cells infected with reovirus 1; how it was run: as §2
[39] = as §11; type: cell-based; details: HeLa cells infected with respiratory syncytial virus; how it was run: as §2
[40] = as §12; type: cell-based; details: HeLa cells infected with human coxsackievirus B4; how it was run: as §2
[41] = as §13; type: cell-based; details: human, HEL cells infected with VSV; how it was run: as §2
[42] = as §14; type: cell-based; details: human, HEL cells infected with herpes simplex virus 1 KOS; how it was run: as §2
[43] = as §15; type: cell-based; details: chlorocebus sabaeus, Vero cells infected with Sindbis virus; how it was run: as §2
[44] = as §16; type: cell-based; details: chlorocebus sabaeus, Vero cells infected with Punta Toro virus; how it was run: as §2

COc1cc(/C=C/C(=O)CC(=O)/C=C/c2ccc(OC(=O)[C@H](Cc3ccccc3)NC(=O)[C@@H](N)Cc3c[nH]c4ccccc34)c(OC)c2)ccc1OC(=O)[C@H](Cc1ccccc1)NC(=O)[C@@H](N)Cc1c[nH]c2ccccc12
EC50 [1]: > 19 nM | EC50 (Human alphaherpesvirus 1 [2]): > 38 nM | EC50 (Feline coronavirus): > 96 nM | CC50 (MDCK [3]): 46 nM | selectivity ratio (in vitro): 9 | CC50 (MDCK [4]): 46 nM | CC50 (HeLa [5]): 96 nM | EC50 (Sindbis virus): > 19 nM | MIC (Proteus mirabilis): 0.43 µM (≈ 0.445 µg/mL) | MIC (Escherichia coli): 0.43 µM (≈ 0.445 µg/mL) | EC50 [6]: > 19 nM | CC50 [7]: > 94 nM | EC50 (Human alphaherpesvirus 1 [8]): > 19 nM | CC50 (Vero [9]): 19 nM | MIC (Streptococcus viridans): 0.43 µM (≈ 0.445 µg/mL) | EC50 (Human respirovirus 3): > 38 nM | CC50 [10]: > 96 nM | EC50 [11]: 11 nM | EC50 (Influenza B virus): > 96 nM | CC50 (HEL [12]): 19 nM | IC50 [13]: 94 nM | EC50 (Coxsackievirus B4 [14]): > 19 nM | IC50 [15]: 107 nM | CC50 (Vero [16]): 96 nM | CC50 (HEL [17]): 19 nM | CC50 [18]: > 96 nM | CC50 (Vero [19]): 96 nM | CC50 [20]: > 107 nM | EC50 (Influenza A virus [21]): > 96 nM | CC50 (HeLa [22]): 96 nM | EC50 (Influenza A virus [23]): > 96 nM | CC50 (HeLa [24]): 96 nM | CC50 (HEL [25]): 19 nM | CC50 (HEL [26]): 96 nM | EC50 (Punta Toro virus): > 19 nM | EC50 (Coxsackievirus B4 [27]): > 19 nM | CC50 (HEL [28]): 19 nM | EC50 [29]: > 38 nM | EC50 (Human alphaherpesvirus 2): > 38 nM | MIC (Klebsiella pneumoniae): 0.43 µM (≈ 0.445 µg/mL) | CC50 (Vero [30]): 96 nM | CC50 (Vero [31]): 96 nM | Ratio CC50/IC50 [32]: <1 | EC50 (Felid alphaherpesvirus 1): > 96 nM

NC(=O)c1ncn([C@@H]2O[C@H](CO)[C@@H](O)[C@H]2O)n1 [RIBAVIRIN]
EC50 (Human alphaherpesvirus 1 [2]): 125000 nM | CC50 [33]: > 250000 nM | EC50 (Sindbis virus): 111000 nM | EC50 [6]: 30000 nM | EC50 (Human alphaherpesvirus 1 [8]): 10000 nM | CC50 [34]: > 250000 nM | EC50 (Human respirovirus 3): 95000 nM | CC50 [35]: > 250000 nM | EC50 (Coxsackievirus B4 [14]): 30000 nM | CC50 [36]: > 250000 nM | CC50 [37]: > 250000 nM | CC50 [38]: > 250000 nM | CC50 [39]: > 250000 nM | EC50 (Influenza A virus [23]): 7000 nM | CC50 [40]: > 250000 nM | CC50 [41]: > 250000 nM | CC50 [42]: > 250000 nM | EC50 (Coxsackievirus B4 [27]): > 250000 nM | EC50 [29]: > 250000 nM | EC50 (Human alphaherpesvirus 2): 50000 nM | CC50 [43]: > 250000 nM | CC50 [44]: > 250000 nM
